One block for each molecule: values may come before it. The source made the active and inactive calls. No cut-off for these calls is given here.
Experiments:
[1] = Cytotoxicity against patient-derived U3013MG cells assessed as reduction in cell viability after 48 hrs by Celltiter-Glo reagent based assay; type: functional; settings: Homo sapiens
[2] = test system: U3013MG; assay: Cytotoxicity against patient-derived U3013MG cells assessed as induction of catastrophic vacuolization at 5 uM after 4 to 8 hrs by light microscopy; type: functional, cell-based; settings: Homo sapiens
Summary of the method: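 U3013 glioblastoma cells in 384-well plates were examined by light microscopy at 4 h intervals for large lucent intracellular vacuoles, with bright-field imaging at 37 °C, 5% CO2.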

[3] = Cytotoxicity against patient-derived U3013MG cells assessed as reduction in cell viability by Celltiter-Glo reagent based assay; type: functional; settings: Homo sapiens
[4] = Cmax in NMRI mouse brain at 2 mg/kg, iv administered as single dose measured after 144 hrs by UPLC-MS/MS analysis; type: ADME, organism-based; parameters: dose 2 mg/kg, route intravenous
Summary of the method: (§1)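 Single dose to male NMRI mice, i.v. tail vein under light isoflurane or p.o. gavage without anesthesia. Blood by orbital plexus into EDTA, plasma by centrifugation at +4 °C; brains homogenized in 4 mL PBS (pH 7.4) per g. Sampled 15 min to 144 h, n = 3 per time point. UPLC-MS/MS with internal standard; noncompartmental analysis of composite mean profiles using nominal times and doses.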

[5] = Cmax in NMRI mouse brain at 20 mg/kg, po administered as single dose through gavage measured after 144 hrs by UPLC-MS/MS analysis; type: ADME, organism-based; parameters: dose 20 mg/kg, route oral; summary of the method: as §1
[6] = AUClast in NMRI mouse brain at 2 mg/kg, iv administered as single dose measured after 144 hrs by UPLC-MS/MS analysis; type: ADME, organism-based; parameters: dose 2 mg/kg, time < 144 hr, route intravenous; summary of the method: as §1
[7] = AUClast in NMRI mouse brain at 20 mg/kg, po administered as single dose through gavage measured after 144 hrs by UPLC-MS/MS analysis; type: ADME, organism-based; parameters: dose 20 mg/kg, time < 144 hr, route oral; summary of the method: as §1
[8] = Tlast in NMRI mouse brain at 2 mg/kg, iv administered as single dose by UPLC-MS/MS analysis; type: ADME, organism-based; settings: in vivo; summary of the method: as §1
[9] = Tlast in NMRI mouse brain at 20 mg/kg, po administered as single dose through gavage by UPLC-MS/MS analysis; type: ADME, organism-based; settings: in vivo; summary of the method: as §1
[10] = Half life in NMRI mouse brain at 2 mg/kg, iv administered as single dose by UPLC-MS/MS analysis; type: ADME, organism-based; summary of the method: as §1
[11] = Half life in NMRI mouse brain at 20 mg/kg, po administered as single dose through gavage by UPLC-MS/MS analysis; type: ADME, organism-based; summary of the method: as §1
[12] = Oral bioavailability in NMRI mouse brain at 20 mg/kg administered as single dose through gavage measured after 144 hrs by UPLC-MS/MS analysis; type: ADME, organism-based; summary of the method: as §1
[13] = AUClast in NMRI mouse plasma at 2 mg/kg, iv administered as single dose measured up to 144 hrs post dose by UPLC-MS/MS analysis; type: ADME, organism-based; parameters: time < 144 hr, dose 2 mg/kg, route intravenous; summary of the method: as §1
[14] = AUClast in NMRI mouse plasma at 20 mg/kg, po administered as single dose through gavage measured up to 144 hrs post dose by UPLC-MS/MS analysis; type: ADME, organism-based; parameters: dose 20 mg/kg, time < 144 hr, route oral; summary of the method: as §1
[15] = Tlast in NMRI mouse plasma at 2 mg/kg, iv administered as single dose by UPLC-MS/MS analysis; type: ADME, organism-based; settings: in vivo; summary of the method: as §1
[16] = Tlast in NMRI mouse plasma at 20 mg/kg, po administered as single dose through gavage by UPLC-MS/MS analysis; type: ADME, organism-based; settings: in vivo; summary of the method: as §1
[17] = Half life in NMRI mouse plasma at 20 mg/kg, po administered as single dose through gavage by UPLC-MS/MS analysis; type: ADME, organism-based; summary of the method: as §1
[18] = Toxicity in NMRI mouse assessed as drug tolerance at 2 mg/kg, iv administered as single dose up to 144 hrs; type: organism-based; settings: in vivo
[19] = Toxicity in NMRI mouse assessed as drug tolerance at 20 mg/kg, po administered as single dose through gavage up to 144 hrs; type: organism-based; settings: in vivo
[20] = CNS toxicity in NMRI mouse at 2 mg/kg, iv administered as single dose up to 144 hrs; type: organism-based; settings: in vivo
[21] = CNS toxicity in NMRI mouse at 20 mg/kg, po administered as single dose through gavage up to 144 hrs; type: organism-based; settings: in vivo
[22] = Systemic toxicity in NMRI mouse at 2 mg/kg, iv administered as single dose up to 144 hrs; type: organism-based; settings: in vivo
[23] = Systemic toxicity in NMRI mouse at 20 mg/kg, po administered as single dose through gavage up to 144 hrs; type: organism-based; settings: in vivo
[24] = Fraction unbound in NMRI mouse plasma at 5 uM by LC-MS based equilibrium dialysis method; type: ADME, cell-free
Summary of the method: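 Equilibrium dialysis across a semipermeable membrane, 100% mouse plasma against pH 7.4 buffer, 5 μM compound at 0.5% final DMSO, 37 °C. Both sides sampled after equilibration. Duplicate incubations, reported as averages.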

[25] = Ratio of drug level in NMRI mouse brain to plasma at 2 mg/kg, iv or 20 mg/kg, po administered as single dose through gavage measured up to 144 hrs post dose by UPLC-MS/MS analysis; type: ADME, organism-based; settings: brain and plasma, read-out: BPR; summary of the method: as §1
[26] = Toxicity in 2 days post fertilized zebra fish embryo assessed as effect on larval development up to 50 uM; parameters: species or system Danio rerio; settings: zebrafish, 48 h
Summary of the method: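 Zebrafish embryos were exposed to rising concentrations up to 50 μM or to vehicle, and larval development was scored visually at 2 days post-fertilization.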

[27] = test system: U3013MG; assay: Antitumor activity against GFP-labeled human U3013MG cells orthotopically xenografted in 2 days post fertilized zebra fish embryo assessed as reduction in tumor cells at 30 uM measured 6 days post transplantation by fluorescence assay; type: functional, cell-based
Summary of the method: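 U3013 cells labeled with Cell Tracker Green; about 3000 cells injected into the brain ventricle of 2 dpf Mitfa-morpholino larvae. Three embryos per well in 200 μL egg water holding compound or 0.1% DMSO, renewed every 6 h. Imaged 6 days post-transplantation; tumor burden from GFP fluorescence intensity and counts of larvae with grafted cells.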

[28] = Toxicity in 2 days post fertilized zebra fish embryo orthotopically xenografted with GFP-labeled human U3013MG cells assessed as larval development defect at 30 uM; parameters: species or system Danio rerio; settings: zebrafish, 48 h
[29] = Half life in NMRI mouse plasma at 2 mg/kg, iv administered as single dose by UPLC-MS/MS analysis; type: ADME, organism-based; summary of the method: as §1

SMILES: O[C@H](c1cc(-c2ccc(Cl)cc2)nc2ccccc12)[C@H]1CCCCN1 (single isomer, unassigned)
- IC50 [1]: 10.5 µM
- Activity [2]: inactive

SMILES: OC(c1cc(-c2ccc[nH]2)nc2ccccc12)C1CCCCN1 (stereo not given)
- IC50 [1]: > 50 µM

SMILES: OC(c1cc(-c2ccc(Cl)cc2)nc2ccccc12)C1CCCCN1 (stereo not given)
- IC50 [3]: 3.14 µM

- Cmax [4]: 1970 ng/mL
- Cmax [5]: 4840 ng/mL
- AUC(0-t) at 144 h [6]: 53.1 µg·h/mL
- AUC(0-t) at 144 h [7]: 400 µg·h/mL
- Tlast [8]: 144 h
- Tlast [9]: 144 h
- half-life [10]: 72 h
- half-life [11]: 65 h
- bioavailability [12]: 75.2%
- AUC(0-t) at 144 h [13]: 62 µg·h/mL
- AUC(0-t) at 144 h [14]: 246 µg·h/mL
- Tlast [15]: 144 h
- Tlast [16]: 144 h
- half-life [17]: 81 h
- fraction unbound at 5 µM [24]: 0.0137
- Kp at 144 h [25]: 2
SMILES: O[C@H](c1cc(-c2ccc(Cl)cc2)nc2ccccc12)[C@@H]1CCCCN1
- IC50 [1]: 3.79 µM
- Activity [2]: Active
- Activity [18]: Non-Toxic
- Activity [19]: Non-Toxic
- Activity [20]: Non-Toxic
- Activity [21]: Non-Toxic
- Activity [22]: Non-Toxic
- Activity [23]: Non-Toxic
- Activity [26]: Non-Toxic
- Activity [27]: Active
- Activity [28]: Non-Toxic

SMILES: Cc1ccc(-c2cc([C@@H](O)[C@@H]3CCCCN3)c3ccccc3n2)cc1C#N (relative stereo)
- IC50 [1]: 32.1 µM

SMILES: CCCN(CCC)C(=O)c1ccc(-c2cc([C@@H](O)[C@@H]3CCCCN3)c3ccccc3n2)cc1 (relative stereo)
- IC50 [1]: 35.4 µM

SMILES: O[C@@H](c1cc(-c2ccc(Cl)cc2)nc2ccccc12)[C@@H]1CCCCN1 (single isomer, unassigned)
- IC50 [1]: 9.91 µM
- Activity [2]: inactive

SMILES: OC(c1cc(-c2ccsc2)nc2ccccc12)C1CCCCN1 (stereo not given)
- IC50 [1]: 26.5 µM

SMILES: OC(c1cc(-c2ccncc2)nc2ccccc12)C1CCCCN1 (stereo not given)
- IC50 [1]: > 50 µM

SMILES: OC(c1cc(-c2cncnc2)nc2ccccc12)C1CCCCN1 (stereo not given)
- IC50 [1]: > 50 µM

SMILES: O[C@H](c1cc(-c2ccc(C(F)(F)F)nc2)nc2ccccc12)[C@@H]1CCCCN1 (relative stereo)
- IC50 [1]: 38 µM

SMILES: Cc1noc(C)c1-c1cc(C(O)C2CCCCN2)c2ccccc2n1 (stereo not given)
- IC50 [1]: > 50 µM

- Cmax [4]: 777 ng/mL
- Cmax [5]: 1490 ng/mL
- AUC(0-t) at 144 h [6]: 12.2 µg·h/mL
- AUC(0-t) at 144 h [7]: 157 µg·h/mL
- Tlast [8]: 144 h
- Tlast [9]: 144 h
- half-life [10]: 67 h
- half-life [11]: 96 h
- bioavailability [12]: 89%
- AUC(0-t) at 144 h [13]: 14.1 µg·h/mL
- AUC(0-t) at 144 h [14]: 183 µg·h/mL
- Tlast [15]: 144 h
- Tlast [16]: 144 h
- half-life [29]: 48 h
- half-life [17]: 69 h
- fraction unbound at 5 µM [24]: 0.0059
SMILES: O[C@@H](c1cc(-c2ccc(Cl)cc2)nc2ccccc12)[C@H]1CCCCN1
- IC50 [1]: 3.46 µM
- Activity [18]: Non-Toxic
- Activity [19]: Non-Toxic
- Activity [20]: Non-Toxic
- Activity [21]: Non-Toxic
- Activity [22]: Non-Toxic
- Activity [23]: Non-Toxic

SMILES: O[C@H](c1cc(-c2ccc(C(F)(F)F)cc2)nc2ccccc12)[C@@H]1CCCCN1 (relative stereo)
- IC50 [1]: 13.5 µM

SMILES: Cc1ccc(-c2cc(C(O)C3CCCCN3)c3ccccc3n2)o1 (stereo not given)
- IC50 [1]: > 50 µM

Source: ChEMBL document CHEMBL4428101, “The Oncolytic Efficacy and in Vivo Pharmacokinetics of [2-(4-Chlorophenyl)quinolin-4-yl](piperidine-2-yl)methanol (Vacquinol-1) Are Governed by Distinct Stereochemical Features” (J Med Chem, 2016)
